Compound activity deposited in PubChem BioAssay by several laboratories.
m-calpain inh = inhibitors of pig calpain II; purified calpain II, fluorogenic peptide substrate, 30 min; inhibition, % at 16 µM; actives 0.37% (n = 220,000);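 active = inhibition above about 50%, limit read from the data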
hK5 inh = inhibitors of human kallikrein 5; Q9Y337; recombinant hK5, fluorogenic AMC substrate cleavage; inhibition, % at 5 µM; actives 0.59% (n = 210,000);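 active = inhibition of 40% or more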;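 also: 0% = enzyme controls without compound and 100% = no-enzyme blanks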
FXIIa inh 1536 = factor XIIa (human) inhibition. P00748. purified FXIIa, Boc-QGR-AMC fluorogenic substrate, 2 h. inhibition, % at 5 µM. actives 0.3% (n = 220,000); in the data active = inhibition above about 40%;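 also: 0% = enzyme with no compound and 100% = blank without enzyme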
FXIa inh 1536 = factor XIa (human) inhibition; P03951; purified FXIa, Boc-Glu-Ala-Arg-AMC fluorogenic substrate; inhibition, % at 5 µM; actives 0.14% (n = 220,000);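 active = inhibition of at least 40%; inactive = inhibition below 40%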;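 also: fluorescence of freed AMC excited at 355 nm; 0% = enzyme without compound and 100% = no enzyme blank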
thrombin 1536 = inhibitors of human thrombin; alpha-thrombin, Boc-VPR-AMC fluorogenic substrate cleavage; P00734; actives 0.26% (n = 220,000); inhibition, % at 5 µM;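 active = inhibition at or above 40%; inactive = inhibition below 40%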;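 also: 0% = enzyme with no compound and 100% = wells without enzyme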
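System – human alpha-thrombin · Medium – pH 7.5 Tris (50 mM) with NaCl 150 mM, Tween 20 0.05% · Compound – single-point dosing at 5 µM, 0.2% DMSO · Incubation – enzyme reaction carried out at room temperature · Technique – fluorescence of released AMC, ex 355 nm, em 460 nm · Read-out basis – % inhibition of thrombin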
Starred values were filed as active, the others as inactive; . = no result given. A selection: hits, their analogues and other compounds. The true share with any hit is near 1.4%.

SMILES	m-calpain inh	hK5 inh	FXIIa inh 1536	FXIa inh 1536	thrombin 1536
Cn1ccs/c1=N\C(=O)Nc1cccc(Cl)c1	-7.4	.	9.3	0.6	-3.7
Cc1cccc(Nc2ncccc2C(=O)NCc2cccs2)c1C	54.2*	5.4	-22.0	-38.1	-6.9
Cc1ccc(S(=O)(=O)NNC(=O)c2ccc(O)cc2)cc1	26.2	53.4*	10.0	3.5	29.4
CCOC(=O)Cc1csc(NC(=O)CC(C)(C)CC(=O)O)n1	3.8	50.0*	25.4	59.1*	10.3
COc1cc(/C=C(/NC(C)=O)C(=O)O)cc(Cl)c1OCc1ccc(Br)cc1	-86.8	-1.9	2.8	0.9	-7.2
O=C(N=Nc1c(O)[nH]c2ccc(Cl)cc12)c1cc(-c2cccs2)nc2ccccc12	89.0*	-12.7	5.6	6.4	-5.2
O=C(CCCN1C(=O)/C(=C/c2ccccc2Cl)SC1=S)NNC(=O)c1ccccc1	-23.6	-12.4	9.4	7.6	1.9
CCC(C)(C(=O)NC1CCCCC1)N(Cc1ccco1)C(=O)c1ccccn1 (stereo unspecified)	29.7	-21.6	54.1*	19.6	2.5
O=[N+]([O-])c1ccc(Sc2cc[n+]([O-])c3ccccc23)c([N+](=O)[O-])c1	6.1	1.6	6.8	-0.5	-1.4
OCCN1CCN(c2cc(-c3ccccc3)c3ccccc3n2)CC1	-70.0	-23.3	-2.7	-3.9	-14.9
CC(OC(=O)CCCN1C(=O)c2ccccc2C1=O)C(=O)Nc1ncc(Cl)cc1Cl (stereo unspecified)	10.9	70.4*	-0.8	1.3	26.4
CC(=O)NC(CC(=O)O)c1ccc([N+](=O)[O-])cc1 (stereo unspecified)	-7.7	-3.6	9.1	1.7	-0.3
CCCC(=O)n1nc(-c2cccnc2)nc1NCc1cccs1	11.4	.	13.1	6.7	100.1*
COc1ccc([N+](=O)[O-])cc1NC(=O)CC1SC(=Nc2cccc(C)c2C)N(/N=C/c2cccc(OC)c2OC)C1=O (stereo unspecified)	-73.1	-3.4	22.4	102.2*	20.7
CCCCCCCCOC(=O)C1=C(C)Nc2nnnn2C1c1cccs1 (stereo unspecified)	50.2*	-7.5	16.3	1.9	1.2
Cn1c(C(=O)N2CCN(c3ncccn3)CC2)cc2c(=O)n(C)c3ccccc3c21	12.2	45.8*	32.4	3.9	-0.3
COc1ccc(N2CCN(c3oc(COc4ccc(Cl)cc4Cl)nc3C#N)CC2)cc1	51.2*	11.4	30.9	22.9	1.5
N#CCCN(Cc1cccs1)C(=O)Nc1ccccc1	-16.6	1.0	2.9	1.4	0.3
Cc1cccc(C)c1NS(=O)(=O)c1ccc(OCCNS(C)(=O)=O)cc1	1.6	.	9.8	3.1	-2.0
CCOC(=O)C1=C(C)NC(C)=C(C(=O)OCC)C1C(=O)OCC(=O)N(CC)C1CCS(=O)(=O)C1 (stereo unspecified)	-70.5	1.7	8.9	3.7	-6.6
CCOc1ccc(NC(=O)Cn2cncc2-c2ccc([N+](=O)[O-])cc2)cc1	-39.3	41.5*	30.0	10.1	9.0
Cc1cc2c(NC(=O)Nc3ccccc3)cccc2nn1	23.8	56.7*	34.5	32.8	2.0
CCC(C)(C(=O)NC1CCCCC1)N(Cc1cccs1)C(=O)Cc1cccs1 (stereo unspecified)	18.0	-14.4	-17.5	-10.3	-8.0
CC(C)=CCC/C(C)=C/C(N)=O	-11.0	-6.8	6.1	3.8	-8.1
CCn1nc(C)c(CNC(=O)c2cc(COc3ccc(F)cc3Cl)on2)c1C	2.3	28.4	43.1*	23.1	28.6
SMILES	m-calpain inh	hK5 inh	FXIIa inh 1536	FXIa inh 1536	thrombin 1536
CCC(=O)N1c2ccccc2NC2=C(C(=O)CC(C)(C)C2)C1c1cccnc1 (stereo unspecified)	-20.9	-7.8	6.7	-4.1	4.3
Cc1cc(C)c(NC(=O)COC(=O)Cc2ccsc2)c(C)c1	62.1*	-3.9	6.9	-0.4	-3.5
Fc1cccc(Cl)c1CSc1ccc(-c2cccnc2)nn1	64.2*	-6.8	3.7	-4.0	-11.2
CCCCc1ccc(NC(=O)C2CCCO2)cc1 (stereo unspecified)	52.8*	0.3	8.6	-9.5	0.9
CCCCNC(=O)c1ccc(NC(=O)C2CCCO2)cc1 (stereo unspecified)	14.6	-13.2	11.9	4.5	15.1
O=C(CN1CCCN(Cc2ccc(F)cc2Cl)C1=O)NC1CCCCCCC1	15.1	104.1*	23.7	7.2	12.2
CCC(=O)n1nc(-c2cccnc2)nc1NCc1ccc(F)cc1	-28.0	3.9	12.3	3.1	.
